Molecules are shown by their SMILES. In brackets after ≈: the same amount, converted by molar mass.

For data set [1], the target named is T1, Trace amine-associated receptor 1 (Homo sapiens, UniProt Q96RJ0).
T1 sequence (Q96RJ0 whole entry): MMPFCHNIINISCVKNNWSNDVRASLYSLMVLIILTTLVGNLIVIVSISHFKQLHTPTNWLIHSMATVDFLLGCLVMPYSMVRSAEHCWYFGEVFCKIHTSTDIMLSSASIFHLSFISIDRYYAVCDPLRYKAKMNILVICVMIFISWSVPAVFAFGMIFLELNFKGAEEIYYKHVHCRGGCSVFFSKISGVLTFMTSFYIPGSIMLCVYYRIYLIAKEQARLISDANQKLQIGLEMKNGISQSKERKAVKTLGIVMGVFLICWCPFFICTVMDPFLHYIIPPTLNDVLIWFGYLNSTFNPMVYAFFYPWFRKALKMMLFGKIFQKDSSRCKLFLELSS
Briefly: Displacement of (S)-4-(2,4-difluorophenyl-3-tritio) -4,5-dihydro-2-oxazolamine from human TAAR1 receptor expressed in HEK293 cells after 90 mins by beta counting analysis. Type of data set: cell-based.

Data set [2] in a line: Cmax in mouse at 10 mg/kg, po. Type of data set: ADME, organism-based. Also noted: dose 10 mg/kg, route oral. The conditions noted are these: in vivo.
In a further data set the test system is Rattus norvegicus. Kind of data set: Inhibition of cocaine-induced hyperlocomotion in po dosed Wistar rat assessed as reduction in locomotor activity after 30 mins. Type of data set: functional, organism-based. The procedure, abridged: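 Rats were pretreated orally with several doses of test compound. Hyperlocomotion was then induced with cocaine at 20 mg/kg i.p., and the reduction in locomotor activity was recorded.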

Data set [3] is described as follows: Thermodynamic solubility of the compound at pH 6.5. Type of data set: physicochemical. The conditions noted are these: buffer, read-out: Therm_solubility. In short, it runs like this: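 Thermodynamic solubility determined using solid material, with the final pH being 6.5; value expressed in µg/ml.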
Data set [4] in a line: Fraction unbound in mouse plasma. Type of data set: ADME, cell-free.
A short description of data set [5]: Oral bioavailability in rat at 3.8 mg/kg. Type of data set: ADME, organism-based. The conditions noted are these: in vivo.
Data set [6] in a line: Oral bioavailability in mouse at 10 mg/kg. Type of data set: ADME, organism-based. The conditions noted are these: in vivo.
The subject of another data set is Liver. Kind of data set: Intrinsic clearance in mouse liver microsomes assessed per mg protein. Type of data set: ADME, Microsome. A general note: Liver microsomes are vesicles of endoplasmic reticulum, rich in cytochrome P450 enzymes.
The nature of data set [7]: Volume of distribution at steady state in rat at 4.8 mg/kg, iv. The conditions noted are these: in vivo, read-out: Vdss. Also noted: dose 4.8 mg/kg, route intravenous. Type of data set: ADME, organism-based.
Data set [8] in a line: Dissociation constant, pKa of the compound. Type of data set: physicochemical.
Data set [9] is described as follows: Ratio of drug level in brain to plasma in rat at 4.8 mg/kg, iv. Type of data set: ADME, organism-based. Also noted: dose 4.8 mg/kg, route intravenous. To be noted: brain and plasma, read-out: BPR.
Data set [10] is described as follows: Ratio of drug level in brain to plasma in mouse at 5 mg/kg, iv. Type of data set: ADME, organism-based. Also noted: dose 5 mg/kg, route intravenous. To be noted: brain and plasma, read-out: BPR.
Data set [11] in a line: Permeability of the compound by PAMPA assay. Type of data set: ADME. The conditions noted are these: read-out: permeability.
Data set [12] is described as follows: Cmax in rat at 3.8 mg/kg, po. Type of data set: ADME, organism-based. Also noted: dose 3.8 mg/kg, route oral. The conditions noted are these: in vivo.
The target in data set [13] is Trace amine-associated receptor 1 (Mus musculus) (UniProt Q923Y8). Briefly: Agonist activity at mouse TAAR1 receptor expressed in HEK293 cells after 30 mins relative to control. Type of data set: functional, cell-based.
The subject of data set [14] is Liver microsomes. Kind of data set: Intrinsic clearance in human liver microsomes assessed per mg protein. Type of data set: ADME, Microsome.
Data set [15] relates to Liver microsomes. Briefly: Intrinsic clearance in rat liver microsomes assessed per mg protein. Type of data set: ADME, Microsome.
In data set [16] the target is Trace amine-associated receptor 1 (Rattus norvegicus, UniProt Q923Y9). Briefly: Agonist activity at rat TAAR1 receptor expressed in HEK293 cells after 30 mins. Type of data set: functional, cell-based.
The nature of data set [17]: Volume of distribution at steady state in mouse at 5 mg/kg, iv. Type of data set: ADME, organism-based. Also noted: dose 5 mg/kg, route intravenous. To be noted: in vivo, read-out: Vdss.
Data set [18] is described as follows: Half life in mouse at 10 mg/kg, po. Type of data set: ADME, organism-based. Details: dose 10 mg/kg, route oral. To be noted: in vivo.
In data set [19] the target is Trace amine-associated receptor 1 (Rattus norvegicus) (UniProt Q923Y9). Briefly: Agonist activity at rat TAAR1 receptor expressed in HEK293 cells after 30 mins relative to control. Type of data set: functional, cell-based.
Data set [20] is described as follows: Lipophilicity, log D of the compound. To be noted: octanol/water. Type of data set: physicochemical. In short, it runs like this:
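Distribution coefficient (logD) measured at pH 7.4.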

Data set [21] in a line: Clearance in mouse at 5 mg/kg, iv. To be noted: in vivo. Type of data set: ADME, organism-based. Also noted: dose 5 mg/kg, route intravenous.
The nature of data set [22]: Clearance in rat at 4.8 mg/kg, iv. Type of data set: ADME, organism-based. Details: dose 4.8 mg/kg, route intravenous. The conditions noted are these: in vivo.
A short description of data set [23]: Fraction unbound in rat plasma. Type of data set: ADME, cell-free.
Data set [24] is described as follows: Half life in rat at 3.8 mg/kg, po. To be noted: in vivo. Also noted: dose 3.8 mg/kg, route oral. Type of data set: ADME, organism-based.
In another data set the test system is CHL. Kind of data set: Selectivity ratio of Ki for human adrenergic alpha2A receptor expressed in CHL cells to Ki for human TAAR1 receptor. Type of data set: cell-based.
Data set [25] deals with Trace amine-associated receptor 1 (Mus musculus, UniProt Q923Y8). Kind of data set: Agonist activity at mouse TAAR1 receptor expressed in HEK293 cells after 30 mins. Type of data set: functional, cell-based.
Trace amine-associated receptor 1 (Mus musculus, UniProt Q923Y8), sequence (Q923Y8 whole entry): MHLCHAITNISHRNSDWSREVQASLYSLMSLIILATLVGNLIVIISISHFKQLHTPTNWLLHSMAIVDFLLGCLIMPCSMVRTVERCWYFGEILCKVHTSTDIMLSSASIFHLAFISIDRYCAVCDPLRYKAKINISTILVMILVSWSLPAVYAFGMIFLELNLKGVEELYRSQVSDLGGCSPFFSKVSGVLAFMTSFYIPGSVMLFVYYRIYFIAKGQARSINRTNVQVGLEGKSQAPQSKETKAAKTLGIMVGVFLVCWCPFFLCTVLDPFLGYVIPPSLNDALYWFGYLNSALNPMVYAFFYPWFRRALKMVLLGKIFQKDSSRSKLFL

Trace amine-associated receptor 1 (Rattus norvegicus, UniProt Q923Y9), sequence (Q923Y9 whole entry): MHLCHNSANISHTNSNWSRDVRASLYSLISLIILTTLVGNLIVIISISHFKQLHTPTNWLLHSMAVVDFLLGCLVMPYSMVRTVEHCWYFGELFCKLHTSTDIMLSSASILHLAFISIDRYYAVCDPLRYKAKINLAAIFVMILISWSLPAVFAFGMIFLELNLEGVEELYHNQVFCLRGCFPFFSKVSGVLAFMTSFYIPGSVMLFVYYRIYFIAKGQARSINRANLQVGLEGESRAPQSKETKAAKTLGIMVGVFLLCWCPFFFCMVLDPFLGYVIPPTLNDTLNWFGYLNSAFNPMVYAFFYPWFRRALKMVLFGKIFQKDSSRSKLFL
Trace amine-associated receptor 1 (Rattus norvegicus), sequence (Q923Y9 whole entry): as above
Trace amine-associated receptor 1 (Mus musculus), sequence (Q923Y8 whole entry): as the sequence (Q923Y8 whole entry) above

`FC(F)(F)c1cccc(C(F)(F)F)c1Cc1ncc[nH]1`: the inhibition constant Ki – broadly, a dissociation constant, usually derived from enzyme kinetics or from competition with a known ligand – in data set [1] is 13.3 µM.
With `CC(C)N(Cc1cnc[nH]1)c1ccc(Cl)cc1`, the figures for the Cmax in [2] and in data set [12] were 1740 ng/mL and 519 ng/mL, respectively. The inhibition result in the data set with Rattus norvegicus was “Dose-dependent effect”. The solubility thermodynamic in data set [3] came out at 97 µg/mL (≈ 388 µM). Also, the fraction unbound (as a rule, free concentration divided by total concentration) in data set [4] is 0.08; in data set [23], 0.06. The bioavailability (in general, the share of a dose that reaches the circulation, judged against a reference dose that is usually intravenous) came to 66% in data set [5] and 86% in data set [6]. Moreover, the CLint with Liver stood at 17.5 µL/min/mg; with Liver microsomes [14], 18 µL/min/mg; in the data set on Liver microsomes [15], 70 µL/min/mg. For the same compound, the Vd was found to be 4.1 L/kg in data set [7] and 2 L/kg in [17]. The pKa (commonly the negative logarithm of the acid dissociation constant) in [8] worked out at 3.5. Further, the Kp in data set [9] was found to be 6.6; in data set [10] it was 0.6. Also, in data set [11], the Papp came to 2.7 ×10⁻⁶ cm/s. Further, the results for the Emax in data set [13] and in data set [19] were 26% and 24%, respectively. In addition, the EC50 (as a rule, the concentration needed to bring the measured effect to its halfway point) in data set [16] was found to be 0.025 µM. Further, the figures for the half-life in data set [18] and in [24] were 1.8 h and 1 h, respectively. Besides, the pH-dependent lipophilicity (logD) (in general, the decadic logarithm of the distribution of all forms, ionised or not, between an organic phase and buffer at a given pH) in [20] stood at 3.3. In addition, the clearance (commonly a measure of how efficiently the substance is removed, as volume per time) came to 24 mL/min/kg in data set [21] and 40 mL/min/kg in data set [22].
The compound `c1ccc(CC2=NCCN2)cc1` [TOLAZOLINE] registered an inhibition constant Ki in data set [1] of 1.64 µM. In addition, in the data set on CHL, the Ratio Ki was determined as 0.06.
`CC(C)N(Cc1cnc[nH]1)c1ccccc1`: the EC50 in [25] is 0.028 µM; in data set [16], 0.0073 µM. The Emax (usually the maximal effect, on the per cent scale that the assay sets) in data set [13] is 45%; in data set [19], 34%.
As for `COc1cccc(N(Cc2cnc[nH]2)C(C)C)n1`, the Emax in data set [13] turned out to be 35%; in [19] it was 18%. In addition, a half-maximal effect in data set [16] (EC50) was put at 0.025 µM.
In [1], `c1ccc2c(c1)CCCN2Cc1cnc[nH]1` displayed a Ki of 0.012 µM.
Compound `CN(Cc1ncc[nH]1)c1ccccc1` returned a Ki in [1] of 1.27 µM. The Ratio Ki with CHL is 0.2.
Consider `Clc1cccc(Cl)c1Cc1ncc[nH]1`, for which affinity in [1] was put at a Ki of 1.39 µM. For the same compound, the Ratio Ki in the data set on CHL came to 0.7.
Turning to `c1ccc2c(c1)CCCN2Cc1c[nH]cn1`, the Ratio Ki in the data set on CHL came to 4.
As to `CC(C)N(Cc1cnc[nH]1)c1cccc(Cl)c1`, the EC50 stood at 0.01 µM in [25] and 0.027 µM in data set [16]. In addition, the Emax came to 50% in data set [13] and 22% in [19].
In the same order, the values of `COc1cccc(N(Cc2cnc[nH]2)C(C)C)c1` are 0.072 µM, 0.061 µM, 55% and 25%.
The like results for `CC(C)N(Cc1ncc[nH]1)c1cccc(Cl)c1` were, in that order, 0.5 µM, 0.4 µM, 54% and 60%.
The compound `CC(C)N(Cc1cnc[nH]1)c1cc(Cl)cc(Cl)c1` returned an inhibition constant Ki in data set [1] of 0.004 µM. Besides, the Ratio Ki in the data set on CHL was determined as 37.
In the same order, the values of `c1ccc(NCc2ncc[nH]2)cc1` are 4.25 µM and 0.2.

The values are drawn from ChEMBL document CHEMBL2203234, “Optimisation of imidazole compounds as selective TAAR1 agonists: discovery of RO5073012” (Bioorg Med Chem Lett, 2012).
